Active and inactive are the calls of the source. The rule behind the calls is not given here.

Series [1] concerns the target T1, Retinoic acid receptor RXR-alpha (Homo sapiens) (UniProt P19793).
T1 sequence (whole entry): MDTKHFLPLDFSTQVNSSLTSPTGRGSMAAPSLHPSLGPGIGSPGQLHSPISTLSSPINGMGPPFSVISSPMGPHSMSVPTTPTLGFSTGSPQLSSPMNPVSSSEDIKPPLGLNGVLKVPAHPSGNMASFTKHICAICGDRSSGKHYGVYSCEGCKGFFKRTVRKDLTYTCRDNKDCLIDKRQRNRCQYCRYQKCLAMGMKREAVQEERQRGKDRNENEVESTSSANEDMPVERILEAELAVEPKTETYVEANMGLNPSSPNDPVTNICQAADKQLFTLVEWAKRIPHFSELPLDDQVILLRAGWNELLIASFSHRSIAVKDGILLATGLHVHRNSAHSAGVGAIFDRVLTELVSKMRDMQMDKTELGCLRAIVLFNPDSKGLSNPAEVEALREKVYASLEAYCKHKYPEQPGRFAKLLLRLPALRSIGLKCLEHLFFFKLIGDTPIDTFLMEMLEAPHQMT
Put plainly: In-vivo activation of RXRalpha in BALB/c mouse xenografted with human KM12C cells assessed as induction of beta-catenin protein degradation at 100 mg/kg, ig dosed daily for 15 days by Western blot analysis. The series is classed as functional, organism-based.

Series [2] relates to HCT-116. Put plainly: Inhibition of cell proliferation of human HCT116 cells at 30 to 60 uM incubated for 15 hrs by EdU assay. It counts as functional, cell-based. The method, boiled down: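 Colon cancer cells treated for 15 h. Proliferation measured in 96-well plates using an EdU incorporation kit, with cells examined under a fluorescence microscope.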
Series [3] has as its target T1, Retinoic acid receptor RXR-alpha (Homo sapiens). Put plainly: Activation of RXRalpha (unknown origin) expressed in human HCT116 cells co-expressing beta-catenin assessed as induction of RXRalpha interaction with beta-catenin at 30 to 60 uM incubated for 15 hrs by mammalian two-hybrid assay. It counts as cell-based. The conditions noted are these: HCT-116. An outline of the steps: (§1)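 Mammalian two-hybrid: cells co-transfected by lipofection with pBIND-β-catenin/S33Y plus pACT-RXRα (RXRα–β-catenin) or pACT-c-Cbl (β-catenin–c-Cbl); 20 h after transfection, compound added for 15 h; cells lysed in passive lysis buffer, 4 °C, 1 h; firefly and Renilla luciferase read by dual-luciferase kit.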

Series [4] shares this target. Put plainly: Binding affinity to His-tagged RXRalpha LBD (unknown origin) expressed in Escherichia coli strain BL21 (DE3) at 200 uM by STD-NMR spectroscopy.
Series [5] in a line: Toxicity in BALB/c mouse xenografted with human KM12C cells assessed as effect on biochemical parameter by measuring ALT level at 100 mg/kg, ig dosed daily for 15 days by automatic chemistry analyzer based analysis (reference value: 24.18 +/- 0.77 U/L). As to conditions: in vivo, po, 360 h. It counts as organism-based. For orientation: A xenograft is tissue or cells of one species grown in another, often human tumour cells in immunodeficient mice.

Series [6] addresses T1, Retinoic acid receptor RXR-alpha (Homo sapiens). Put plainly: In-vivo activation of RXRalpha in BALB/c mouse xenografted with human KM12C cells assessed as effect on PCNA protein expression at 100 mg/kg, ig dosed daily for 15 days by immunohistochemistry analysis. It counts as functional, organism-based.
For series [7] the target is unchanged. Put plainly: In-vivo activation of RXRalpha in BALB/c mouse xenografted with human KM12C cells assessed as reduction in c-Myc mRNA expression at 100 mg/kg, ig dosed daily for 15 days by real-time PCR analysis. The series is classed as functional, organism-based. An outline of the steps:
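KM12C cells (1×10^6 per mouse in 100 μL HBSS) injected subcutaneously into both flanks of nude mice; after seven days, randomized to three groups, dosed intragastrically once daily for 15 days with vehicle (CMC-Na) or 100 mg/kg compound; mice euthanized and tumors removed for analysis.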

The target is the same in series [8]. Put plainly: Activation of RXRalpha in human KM12C cells assessed as inhibition of Wnt/beta-catenin-dependent transcriptional activity at 25 to 50 uM incubated for 15 hrs by TOP/FOP luciferase assay. It counts as cell-based. An outline of the steps:
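TOP/FOP reporter: cells co-transfected by lipofection with pRL-TK plus TOPflash or FOPflash; compound added 20 h after transfection for 15 h; passive lysis at 4 °C, 1 h; firefly and Renilla luciferase measured by dual-luciferase assay.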

Series [9] is described as follows: Toxicity in human HIEC6 cells assessed a reduction in cell viability at 6.25 to 100 uM incubated for 15 hrs by MTT assay. The series is classed as cell-based. An outline of the steps:
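HIEC-6 cells grown in MEM with 4% FBS, HEPES, GlutaMAX and 10 ng/mL EGF. MEF cells grown in DMEM high glucose with 10% FBS. Cells plated at 1×10⁴ per well and treated with a concentration series for 15 h. Viability read by MTT: 4 h at 37 °C, DMSO solubilization, absorbance at 570 nm.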
Background: Tetrazolium dyes change colour on reduction, which living cells bring about.

In series [10] the target is T1, Retinoic acid receptor RXR-alpha (Homo sapiens). Put plainly: Activation of RXRalpha in human HCT116 cells assessed as increase in p21 (WAF1/CIP1) protein expression at 30 to 60 uM incubated for 15 hrs by Western blot analysis. It counts as cell-based. The conditions noted are these: HCT-116. For orientation: Immunoblotting shows a protein as a band on a membrane.

Series [11] is described as follows: AUC (0 to t) in Sprague-Dawley rat at 100 mg/kg, ig measured after 0.083 to 36 hrs by LC-MS/MS analysis. The series is classed as ADME, organism-based. On the set-up: time upper 36 hr, time lower 0.083 hr, dose 100 mg/kg, route intragastric. As to conditions: in vivo, po. The method, boiled down:
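SD rats (200 ± 20 g) randomized to three groups; single intragastric dose of 100 mg/kg or vehicle (0.5% CMC-Na). Tail-vein blood (0.5 mL) drawn at 0.083, 0.25, 0.5, 1, 2, 4, 8, 12, 24 and 36 h. Plasma separated by centrifugation at 2000 rpm for 10 min, frozen at -80 °C, then quantified by LC-MS/MS.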

For series [12], the target named is T1, Retinoic acid receptor RXR-alpha (Homo sapiens). Put plainly: Activation of RXRalpha in human KM12C cells assessed as […] crease in p21 (WAF1/CIP1) mRNA expression at 25 to 50 uM incubated for 15 hrs by real-time PCR analysis. It counts as cell-based.
Series [13] is described as follows: Hepatotoxicity in BALB/c mouse xenografted with human KM12C cells assessed as induction of hepatomegaly by measuring body weight ratio at 100 mg/kg, ig dosed daily for 15 days. The series is classed as toxicity, organism-based. The conditions noted are these: in vivo, po, 360 h.
Series [14] is described as follows: Hepatotoxicity in BALB/c mouse xenografted with human KM12C cells assessed as induction of hepatocellular morphology damage at 100 mg/kg, ig dosed daily for 15 days by H and E staining. It counts as toxicity, organism-based. The conditions noted are these: in vivo, po, 360 h.
Series [15] concerns the target T1, Retinoic acid receptor RXR-alpha (Homo sapiens). Put plainly: In-vivo activation of RXRalpha in BALB/c mouse xenografted with human KM12C cells assessed as increase in p21 (WAF1/CIP1) mRNA expression at 100 mg/kg, ig dosed daily for 15 days by real-time PCR analysis. The series is classed as functional, organism-based.
For series [16] the target is unchanged. Put plainly: Activation of RXRalpha in human HCT116 cells assessed as reduction in c-Myc mRNA expression at 30 to 60 uM incubated for 15 hrs by real-time PCR analysis. The series is classed as cell-based. The conditions noted are these: HCT-116.
For series [17] the target is unchanged. Put plainly: Activation of RXRalpha (unknown origin) expressed in human KM12C cells co-expressing beta-catenin assessed as induction of RXRalpha interaction with beta-catenin at 25 to 50 uM incubated for 15 hrs by mammalian two-hybrid assay. It counts as cell-based. An outline of the steps:
as §1

Series [18] has the same target. Put plainly: Activation of RXRalpha in human SW620 cells assessed as reduction in Cdc2 mRNA expression at 40 to 80 uM incubated for 15 hrs by real-time PCR analysis. As to conditions: SW-620. It counts as cell-based.

One may read the AUC(0-t) as exposure summed from dosing to a finite time, without extrapolation to infinity. As to `COc1ccc2c(c1)CC[n+]1cc3c(OC)cccc3cc1-2.[Cl-]`, the result in [1], in series [3], in series [4], in [6], in series [7] and in [8] was Active. The result in series [10], in series [12], in series [15], in [16], in series [17] and in series [18] was Active. In series [2], the inhibition result was “Active”. For the same compound, the Activity is listed as 27.2 U/L in [5], “Non-Toxic” in [9], “Non-Toxic” in series [13] and “Non-Toxic” in series [14]. In series [11], this compound showed an AUC(0-t) of 2100 ng·h/mL.

Turning to `COc1ccc2cc3[n+](cc2c1OC)CCc1cc2c(cc1-3)OCO2.[Cl-]` [BERBERINE CHLORIDE], the outcome in [1], in series [3], in [6], in series [7], in series [8] and in series [10] was Active. Besides, the outcome in series [12], in series [15], in series [16], in [17] and in series [18] was Active. For the same compound, the Activity in series [5] is on record as 27.9 U/L. Also, the AUC(0-t) in series [11] came to 99 ng·h/mL.
